Measurements: PMC4608253 (Journal of chromatography. B, Analytical technologies in …, 2015)
Read-outs that look alike come from different tables or passages of the source.

How the values were obtained:
in vivo = format: in vivo, A/J mice; conditions: for concentration in the PK study: oral XCHT 500 mg/kg; for detected in the blood: mice, oral XCHT extract 0.5 g/kg
[1] = format: physicochemical, mice; conditions: for Accuracy (RE, %) 25°C for 6 h / Accuracy (RE, %) Frozen for 30 days: stability in mice plasma/blood QC sample; for Accuracy (RE, %) Frozen for 30 days: −80°C; for Accuracy (RE, %) 4°C for 24 h: stability, extracted QC sample in auto-sampler
How it was run: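 Blank mouse blood spiked with analytes and vitamin C, then extracted with methanol containing daidzein internal standard (0.5 μM) by 1 min vortex. Spun at 20,000 × g for 15 min and dried under air. Three replicates per QC level were held unextracted at 25°C for 6 h, at −80°C for 30 days, or extracted in the 4°C autosampler for 24 h. Analysed by UPLC-MS/MS (C18, formic acid/acetonitrile, positive MRM); accuracy as RE.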

[2] = male A/J mouse, oral XCHT extract 500 mg/kg, blood, mean±SD, n=6
[3] = male A/J mouse, oral XCHT extract 500 mg/kg, blood, median (min~max), n=6
[4] = male, A/J, mouse, whole blood, po, 500 mg/kg

| SMILES | Accuracy (RE, %) 25°C for 6 h ([1]; spiked concentration 6.25) [%] | Accuracy (RE, %) 25°C for 6 h ([1]; spiked concentration 50) [%] | Accuracy (RE, %) Frozen for 30 days ([1]; spiked concentration 6.25) [%] | Accuracy (RE, %) Frozen for 30 days ([1]; spiked concentration 50) [%] | Accuracy (RE, %) 4°C for 24 h ([1]; spiked concentration 6.25) [%] | Accuracy (RE, %) 4°C for 24 h ([1]; spiked concentration 50) [%] | AUC0-∞ (in vivo; [2]) [µM·h] | AUC(0-t) (in vivo; [2]) [µM·h] | Cmax (in vivo; [2]) [nM] | t1/2 (in vivo; [2]) [h] | Tmax (in vivo; [3]) | detected in the blood (in vivo) | Accuracy (RE, %) 25°C for 6 h ([1]; spiked concentration 62.5) [%] | Accuracy (RE, %) 25°C for 6 h ([1]; spiked concentration 500) [%] | Accuracy (RE, %) Frozen for 30 days ([1]; spiked concentration 62.5) [%] | Accuracy (RE, %) Frozen for 30 days ([1]; spiked concentration 500) [%] | Accuracy (RE, %) 4°C for 24 h ([1]; spiked concentration 62.5) [%] | Accuracy (RE, %) 4°C for 24 h ([1]; spiked concentration 500) [%] | other results |
| --- | --- | --- | --- | --- | --- | --- | --- | --- | --- | --- | --- | --- | --- | --- | --- | --- | --- | --- | --- |
| C[C@H]1O[C@@H](O[C@H]2CC[C@@]3(C)[C@@H](CC[C@]4(C)[C@@H]3C=C[C@]35OC[C@@]6(CCC(C)(C)C[C@H]63)[C@@H](O)C[C@]54C)[C@]2(C)CO)[C@H](O)[C@@H](O[C@@H]2O[C@H](CO)[C@@H](O)[C@H](O)[C@H]2O)[C@H]1O [SSa, saikosaponin a] | −1.5 | 7.4 | 10.8 | 12.1 | 12 | 10.6 |  |  |  |  |  |  |  |  |  |  |  |  | concentration in the PK study (in vivo; A/J mice, blood, time 5 min): 0.69±0.26; concentration in the PK study (in vivo; A/J mice, blood, time 15 min): 1.17±0.88; concentration in the PK study (in vivo; A/J mice, blood, time 30 min): 1.02±0.75; concentration in the PK study (in vivo; A/J mice, blood, time 60 min): 1.15±0.77; concentration in the PK study (in vivo; A/J mice, blood, time 120 min): 0.85±0.51; Accuracy (RE, %) 25°C for 6 h ([1]; spiked concentration 0.39): 0.7%; Accuracy (RE, %) Frozen for 30 days ([1]; spiked concentration 0.39): −6.7%; Accuracy (RE, %) 4°C for 24 h ([1]; spiked concentration 0.39): −7.4% |
| C[C@H]1O[C@@H](O[C@H]2CC[C@@]3(C)[C@@H](CC[C@]4(C)[C@@H]3C=C[C@]35OC[C@@]6(CCC(C)(C)C[C@H]63)[C@H](O)C[C@]54C)[C@]2(C)CO)[C@H](O)[C@@H](O[C@@H]2O[C@H](CO)[C@@H](O)[C@H](O)[C@H]2O)[C@H]1O [SSd, saikosaponin d] | −13.0 | 2.4 | 12.5 | 15.0 | 13.1 | 14.5 | 0.02584 ± 0.0185 | 0.02584 ± 0.0185 | 3.42 ± 0.74 | 12.18 ± 5.32 | 0.50 (0.125~0.5) h | detected |  |  |  |  |  |  | Accuracy (RE, %) 25°C for 6 h ([1]; spiked concentration 0.049): 6.8%; Accuracy (RE, %) Frozen for 30 days ([1]; spiked concentration 0.049): 8.7%; Accuracy (RE, %) 4°C for 24 h ([1]; spiked concentration 0.049): −19% |
| COc1c(O)cc(O)c2c(=O)cc(-c3ccccc3)oc12 [Wogonin, wogonin] |  |  |  |  |  |  |  |  |  |  |  |  | 9.5 | 3.1 | 15 | 10.3 | 14.8 | 13.5 | Tmax (in vivo; male, A/J, mouse, whole blood, po, 0.5 g/kg): 0.17 ± 0.09 h; AUC(0-inf) (in vivo; [4]): 0.116 ± 0.0822 µM·h; AUC(0-t) (in vivo; [4]): 0.11 ± 0.0878 µM·h; Cmax (in vivo; [4]): 18.8 ± 6.27 nM; Tmax (in vivo; [4]): 0.167 h; half-life (in vivo; [4]): 6.16 ± 4.85 h; Accuracy (RE, %) 25°C for 6 h ([1]; spiked concentration 3.9): 11.4%; Accuracy (RE, %) Frozen for 30 days ([1]; spiked concentration 3.9): 8.4%; Accuracy (RE, %) 4°C for 24 h ([1]; spiked concentration 3.9): 9.2% |
| COc1c(O[C@@H]2O[C@H](C(=O)O)[C@@H](O)[C@H](O)[C@H]2O)cc(O)c2c(=O)cc(-c3ccccc3)oc12 [Wogonoside, wogonoside] |  |  |  |  |  |  | 1.55574 ± 0.12091 | 1.44654 ± 0.33091 | 174 ± 42.1 | 4.77 ± 1.24 | 1.625 (0.083~3) h | detected | 8.5 | 1.4 | 10.1 | 11.2 | 15.1 | 12.6 | Tmax (in vivo; mean±SD, A/J mice, oral XCHT 0.5 g/kg): 1.58 ± 1.63 h; Accuracy (RE, %) 25°C for 6 h ([1]; spiked concentration 0.488): 14.1%; Accuracy (RE, %) Frozen for 30 days ([1]; spiked concentration 0.488): −10.9%; Accuracy (RE, %) 4°C for 24 h ([1]; spiked concentration 0.488): 2.3% |
